RGS4 pot – RGS4 potentiation or activation; HEK293 M3R/inducible RGS4, carbachol calcium flux Fluo4; active compounds read low; B-score at 10 µM; actives 0.92% (n = 310,000);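 active = B-score of the integrated calcium signal more than 4 SD below the library mean, with starting fluorescence not abnormally high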;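 also: negative B-score means reduced calcium response which marks RGS4 activation or potentiation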
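Test system: HEK293 cells with stable M3R and inducible RGS4; also added: carbachol at ECmax as muscarinic agonist stimulus; schedule: dye loading 30 min 37 °C, buffer rest 30 min RT; technique: kinetic calcium fluorescence imaging with Fluo4-AM dye, 2 µM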
RGS4 block – human RGS4 inhibition; B-score at 10 µM; HEK293 M3R/RGS4 inducible, Fluo-4 calcium flux; active compounds read high; triggered by carbachol at its EC20; AID 463165; actives 0.45% (n = 310,000);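 active = B-score, a plate-corrected calcium signal, over three deviations above library mean, with baseline fluorescence within five deviations of library mean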;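 also: RGS4 expression induced by doxycycline in cells with stable M3 receptor; B-score is computed from the integrated fluorescence ratio over baseline after carbachol; higher B-score means a larger calcium signal and so more RGS4 inhibition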
Target sequence (P49798 whole entry, looked up): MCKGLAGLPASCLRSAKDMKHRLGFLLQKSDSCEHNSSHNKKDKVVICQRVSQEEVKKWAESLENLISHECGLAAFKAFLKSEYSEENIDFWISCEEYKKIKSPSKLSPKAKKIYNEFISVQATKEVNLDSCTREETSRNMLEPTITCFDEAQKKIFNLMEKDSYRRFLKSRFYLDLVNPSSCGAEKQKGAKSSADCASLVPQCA
MrgX1 antagonist – antagonists of human MrgX1 receptor; MRGX1-HEK293 calcium flux, Fluo-4, BAM8-22 antagonism; active compounds read low; actives 1.3% (n = 310,000); B-score at 10 µM; AID 588676; Q96LB2;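 active = calcium-response B-score plate-corrected more than 3 library SD below zero, starting fluorescence within 5 deviations, no agonist response on first addition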;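 also: peak minus trough fluorescence over baseline after final BAM8-22 challenge near maximal dose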
Target sequence (Q96LB2 whole entry, looked up): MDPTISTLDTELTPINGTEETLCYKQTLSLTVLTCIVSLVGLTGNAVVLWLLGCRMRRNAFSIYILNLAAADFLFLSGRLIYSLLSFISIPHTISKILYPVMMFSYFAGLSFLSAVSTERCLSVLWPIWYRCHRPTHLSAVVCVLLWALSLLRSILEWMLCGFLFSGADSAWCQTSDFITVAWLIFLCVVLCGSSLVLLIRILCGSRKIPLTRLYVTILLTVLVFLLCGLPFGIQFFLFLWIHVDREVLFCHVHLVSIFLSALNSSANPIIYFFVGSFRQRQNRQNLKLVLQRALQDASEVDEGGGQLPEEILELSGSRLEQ
MrgX1 allo act – human MrgX1 positive allosteric modulation, primary screen; Q96LB2; MrgX1-HEK293, Fluo-4 calcium flux, FDSS; active compounds read high; B-score at 10 µM; actives 0.63% (n = 310,000); AID 588675;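 active = plate-corrected calcium response at least 3 library SD above typical, normal starting fluorescence, not activating the receptor alone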;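 also: compound read alongside a low EC10 to EC30 dose of BAM8-22 agonist; peak minus trough fluorescence over baseline measured at the second addition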
MrgX1 ag – activates human MrgX1 receptor signaling | Q96LB2 | MrgX1-HEK293 cells, Fluo-4 calcium fluorescence, agonist mode; active compounds read high | B-score at 10 µM | actives 0.44% (n = 310,000) | AID 588627;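 active = calcium response B-score plate-corrected fluorescence ratio at least 3 library SD, with starting fluorescence B-score inside 5 SD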
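Material: HEK293 cells stably expressing human MrgX1 receptor | Quantity: 15,000 cells per well | Times: Cells plated overnight, dye loaded 0.5 h 37 °C, 0.5 h room temperature | Measured by: Kinetic Fluo-4 NW fluorescence of intracellular calcium | Control set: Positive and negative controls per plate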
A number is an active result; n = inactive; x = no result given. Sampled rows, rich in hits. Any-hit rate of the full collection: about 3.5%.

SMILES	RGS4 pot	RGS4 block	MrgX1 antagonist	MrgX1 allo act	MrgX1 ag
Cc1nn(-c2ccccc2)c(C)c1NC(=O)COC(=O)c1cc(Br)ccc1O	-7.2	n	n	n	n
COc1ccc(N2CCN(S(=O)(=O)c3ccc(C(=O)NC4CCCC4)cc3)CC2)cc1	n	n	n	n	n
ClCC1=Nc2cccc3cccc(c23)N1	n	8.65	n	n	n
Cc1ccsc1C(=O)NNC(=S)NCC(C)C	n	n	n	n	n
CC1CC(CC(C)C(=O)Nc2nncs2)C(=O)O1 (centres undefined)	n	n	n	n	n
Cc1ccc(C(C)C)c(OCC(=O)NCC(c2cccs2)N2CCOCC2)c1 (centres undefined)	n	n	n	n	28
Cc1cc(C)c2sc(N(CCCN(C)C)C(=O)c3ccc(S(=O)(=O)N4CCc5ccccc5C4)cc3)nc2c1	n	n	-7.5	n	n
O=S(=O)(N/N=C1/CC(c2ccccc2)Oc2ccccc21)c1ccc(Br)cc1 (centres undefined)	n	n	-6.7	n	n
CC(C)NC(=O)CN(C(=O)CCC(=O)Nc1nccs1)c1ccc2c(c1)OCO2	n	n	n	n	n
COc1ccc(OC)c(CN2CCN(C(=O)c3cccc(S(=O)(=O)Nc4ccccc4OC)c3)CC2)c1	n	n	n	n	n
Cc1cc(C)c2sc(N(CCCN(C)C)C(=O)c3ccc(S(=O)(=O)N4CCCc5ccccc54)cc3)nc2c1	n	n	n	n	n
Cc1ccc(/C(=N\O)c2oc3c(C)c4oc(=O)cc(C)c4cc3c2C)cc1	-8.1	n	n	10	n
CN(C)CCCN(C(=O)c1ccc(S(=O)(=O)N2CCc3ccccc3C2)cc1)c1nc2ccc(F)cc2s1	n	n	n	n	n
COc1ccc(OC)c(S(=O)(=O)NC(C)c2cnn(-c3ccccn3)c2C)c1 (centres undefined)	n	n	n	n	n
Cc1c(Cl)c([N+](=O)[O-])nn1CCCC(=O)Nc1c(C)n(C)n(-c2ccccc2)c1=O	-7.33	n	n	n	n
Cc1cccc(-c2nnc(-c3cccc(NC(=O)Cc4cccs4)c3)o2)c1	-7.41	n	n	n	n
O=C(c1cc(-c2cccs2)nn1-c1ccccc1)N1CCN(S(=O)(=O)c2ccccc2)CC1	-7.18	n	n	n	n
CCOC(=O)c1sc(=S)n(-c2ccccc2Cl)c1C	-9.3	n	n	n	n
Oc1ccc(COCc2ccccc2)c2cccnc12	n	n	-5.6	n	n
CC(C)CCNC(=O)CN(CCCN1CCOCC1)C(=O)Cn1nnc(-c2ccc(F)cc2)n1	n	n	n	n	n
C/C(=C\C(=S)Nc1ccccc1)Nc1ccc2ccccc2c1	n	n	-4.5	n	n
COC(=O)NNC(=O)c1ccc(Cl)cc1Cl	n	n	n	n	n
O=C(/C=C/c1ccccc1)N/C(=C/c1ccccc1)C(=O)Nc1cccc(C(=O)O)c1	n	n	n	n	n
Oc1ccc(C=Nc2ccc(N3CCOCC3)cc2)c(O)c1	n	n	n	n	n
Cn1c(/C(C#N)=N/O)nc2ccccc21	n	n	n	n	n
SMILES	RGS4 pot	RGS4 block	MrgX1 antagonist	MrgX1 allo act	MrgX1 ag
CN1CCc2c(sc3c2C(=O)NC(c2cn(Cc4ccccc4)c4ccccc24)N3)C1 (centres undefined)	n	n	n	n	29
O=[N+]([O-])c1cc([N+](=O)[O-])c2cc3ccccc3nc2c1	n	14	n	n	28
COc1ccc(CN(CCC(c2ccccc2)c2ccco2)C(=O)c2ccco2)cc1 (centres undefined)	-8.2	n	n	n	n
CC(=O)Nc1ccc(S(=O)(=O)NNC(=O)NC23CC4CC(CC(C4)C2)C3)cc1	n	n	n	n	n
CCCCCCCOC(=O)C[N+](C)(C)CCOC1CC2CCC1(C)C2(C)C (centres undefined)	-8.2	n	x	x	x
Cc1cc(NS(=O)(=O)c2ccc(NC(=S)NC(=O)c3cccc(S(=O)(=O)N(C)C)c3)cc2)no1	n	n	n	14	n
Cn1c(CCNC(=O)c2ccco2)nc2cc(NC(=O)C3CCCCC3)ccc21	n	n	n	n	n
CN(C(=O)/C=C/c1ccc2c(c1)OCO2)c1ccccc1	n	n	n	9.1	n
COc1ccc(N=Cc2[nH]c3ccccc3c2O)cc1	n	n	n	n	n
Cc1ccc(S(=O)(=O)N2CCOCC2)cc1NC(=O)Cn1nc(C)c([N+](=O)[O-])c1C	n	n	-5	n	n
O=C1C2C3C=CC(C3)C2C(=O)N1/N=C/c1cn(Cc2ccc(F)cc2)c2ccccc12 (centres undefined)	-8	n	n	n	n
C#CCOCCOCCOCCNc1nc(N2CCN(C(=O)CCCCCCCCCCNC(=O)[C@H]([C@@H](C)CC)n3cc(CCCCCN)nn3)CC2)nc(N2CCN(C(=O)CCCCCCCCCCNC(=O)[C@@H]([C@H](C)O)n3cc(C)nn3)CC2)n1	x	x	n	n	n
Cc1nn(CCCC(=O)NCc2ccc(F)cc2)c(=O)c2nccn12	n	n	-5.52	n	n
CCC(=O)Nc1cc(C(=O)NCC2CCCN2CC)c(OC)cc1N(C)C (centres undefined)	n	n	n	n	n
CSc1ccc(Cl)c(C(=O)NCCOc2cc(C)ccc2C(C)C)c1	-7.2	n	n	n	n
CCOc1ccc(NC(=O)CN(c2ccc([N+](=O)[O-])cc2)S(=O)(=O)c2ccccc2)cc1	n	n	-5.36	n	n
CCN(CC)c1ccc(NC(=O)COc2ccc(N(C)S(=O)(=O)c3cccs3)cc2)cc1	n	n	n	7.9	n
O=C(N/N=C/C(Br)=C/c1ccccc1)c1ccccc1F	n	n	n	7.04	n
Cc1nn(CCOc2ccccc2)c(=O)n1-c1ccc(Cl)cc1	n	n	n	11	n
O=C(COc1ccc2c(c1)oc(=O)c1ccccc12)N[C@@H](Cc1c[nH]c2ccccc12)C(=O)O	n	n	n	n	n
Cc1ccc(S(=O)(=O)N(CC(=O)Nc2cccc(N(C)S(C)(=O)=O)c2)c2ccc(Cl)c(Cl)c2)cc1	-11	n	n	n	n
COCc1[nH]nc2c1C(c1ccccc1F)C(C#N)=C(N)O2 (centres undefined)	n	n	n	n	n
N=C1/C(=C/c2ccc(OC(=O)c3ccco3)cc2)C(=O)N=C2SC=CN12	n	n	n	12.5	n
CS(=O)(=O)n1nc(-c2ccc(Cl)cc2)nc1N	n	n	n	n	n
CCOC(=O)N1CCN(c2nc(N(c3ccccc3)c3ccccc3)nc(-n3ccnc3)n2)CC1	-7.1	n	n	n	n
O=C(CCl)Nc1cccc(Oc2cnccn2)c1	n	n	n	n	n
O/N=C/c1cn(-c2ccccc2)nc1-c1ccc2c(c1)OCCO2	n	n	n	n	n
